Results of several laboratories.
Compare with care: the assays were run in different laboratories.
RPS6KA2 C-terminal kinase domain: Ribosomal protein S6 kinase alpha-2, C-terminal kinase domain (RPS6KA2, Homo sapiens, UniProt Q15349)
RPS6KA2: Ribosomal protein S6 kinase alpha-2 (RPS6KA2, Homo sapiens, UniProt Q15349)
RPS6KA2 N-terminal kinase domain: Ribosomal protein S6 kinase alpha-2, N-terminal kinase domain (RPS6KA2, Homo sapiens, UniProt Q15349)

Structure (SMILES)	target	test	conditions	endpoint	result
CN(C)c1ncc(F)c(-c2cnn3ncccc23)n1	RPS6KA2 C-terminal kinase domain	binding, competition with immobilised ligand	1 µM	remaining binding	97%
Cc1cnc(NC2CCOCC2)nc1-n1cnc(C(=O)NC(CN)c2cc(F)cc(Cl)c2)c1 (stereo not shown)	RPS6KA2	enzyme activity, inhibitor, radiometric	1 µM	remaining activity	12%
NS(=O)(=O)c1cc(NC(=O)C2(c3ccccc3Cl)CC2)ccc1Oc1cccc(Cl)c1	RPS6KA2 C-terminal kinase domain	cell-free assay, competition with immobilised ligand	1 µM	remaining binding	100%
CCCOc1ccc(OC)c(F)c1C(=O)c1ccc(C(=O)N[C@@H]2CNC[C@H]2NC(=O)c2ccc3[nH]ncc3c2)cc1	RPS6KA2	enzyme activity, inhibitor	10 µM	remaining activity	6%
CN(C)c1nccc(-c2cnn3ncccc23)n1	RPS6KA2 C-terminal kinase domain	binding, competition with immobilised ligand	1 µM	remaining binding	100%
CCS(=O)(=O)c1cc2cc(C[C@](O)(CC(C)(C)c3ccc(F)cc3C(N)=O)C(F)(F)F)[nH]c2cn1	RPS6KA2 N-terminal kinase domain	cell-free assay, competition with immobilised ligand	1 µM	remaining binding	100%
CCCS(=O)(=O)Nc1ccc(F)c(C(=O)c2c[nH]c3ncc(-c4ccc(Cl)cc4)cc23)c1F	RPS6KA2	enzyme activity, inhibitor	1 µM	inhibition	< 10%
Nc1ncnc2occ(-c3ccc(NC(=O)Nc4cc(C(F)(F)F)ccc4F)cc3)c12	RPS6KA2 N-terminal kinase domain	cell-free assay, inhibitor	20 µM	remaining signal	0.6%
Cc1ccc(C(=O)Nc2ccc(CN3CCN(C)CC3)c(C(F)(F)F)c2)cc1C#Cc1cnc2cccnn12	RPS6KA2	enzyme activity, inhibitor	23.5 nM	activity vs control	98%
O=c1nc(-c2ccccn2)sc2ccccc12	RPS6KA2 N-terminal kinase domain	binding, competition with immobilised ligand	1 µM	remaining binding	100%
C[C@H]1CCN(c2nccc(-c3cnn4ncccc34)n2)C1	RPS6KA2 C-terminal kinase domain	binding, competition with immobilised ligand	1 µM	remaining binding	100%
CNC(=O)c1ccc(Nc2ncc(C(F)(F)F)c(NCc3nccnc3N(C)S(C)(=O)=O)n2)cc1	RPS6KA2 C-terminal kinase domain	cell-free assay, competition with immobilised ligand	0.1 µM	remaining binding	61%
CC(C)(C)c1nc2c(s1)c1nc(N)ncc1c1ccc(NS(=O)(=O)c3c(F)cccc3F)c(F)c12	RPS6KA2	enzyme activity, inhibitor, radiometric	1 µM	remaining activity	84%
Cc1ccc(Nc2nccc(N(C)c3ccc4c(C)n(C)nc4c3)n2)cc1S(N)(=O)=O	RPS6KA2	enzyme activity, inhibitor	0.3 µM	inhibition	27%
CCCCN(CCCC)C(=O)CN1C[C@@H](c2cc(OC)c3c(c2)OCO3)[C@H](C(=O)O)[C@H]1CC(C)(C)CCC	RPS6KA2 C-terminal kinase domain	cell-free assay, competition with immobilised ligand	1 µM	remaining binding	90.2%
CNCc1ccc(-c2cc(-c3nc(-c4ccc(S(=O)(=O)C(C)C)cc4)cnc3N)on2)cc1	RPS6KA2	enzyme activity, inhibitor	2 µM	inhibition	49%
Cn1cc(Cl)c2c(Oc3c(F)cc(Nc4cc(Cl)nc(N)n4)cc3F)ccnc21	RPS6KA2 N-terminal kinase domain	cell-free assay, competition with immobilised ligand	0.1 µM	remaining binding	95%
c1cnn2ncc(-c3ccnc(N4CCC45COC5)n3)c2c1	RPS6KA2 N-terminal kinase domain	binding, competition with immobilised ligand	1 µM	remaining binding	95%
Cc1ccc(NC(=O)c2ccc(C)c(C(F)(F)F)c2)cc1C#Cc1nn(C2CCC(O)CC2)c2ncnc(N)c12 (stereo not shown)	RPS6KA2	cell-free assay	10 µM	remaining signal	38%
COc1ccnn2ncc(-c3ccnc(N(C)C)n3)c12	RPS6KA2 N-terminal kinase domain	binding, competition with immobilised ligand	1 µM	remaining binding	74%
O=C(NCCCC1CCCCC1)c1ccc(CNC(=O)c2cnn(-c3ccccc3)c2C(F)(F)F)cc1	RPS6KA2 C-terminal kinase domain	cell-free assay, competition with immobilised ligand	0.1 µM	remaining binding	96%
Cc1cnn2ncc(-c3ccnc(N(C)C)n3)c2c1	RPS6KA2 N-terminal kinase domain	binding, competition with immobilised ligand	1 µM	remaining binding	85%
CN(C)C(=O)Cn1cc(-c2nc([C@@](C)(c3ccc(-c4cnc(N)nc4)cc3)C3CC3)no2)cn1	RPS6KA2 N-terminal kinase domain	cell-free assay, competition with immobilised ligand	1 µM	remaining binding	85%
N[C@H]1CCN(c2nccc(-c3cnn4ncccc34)n2)C1	RPS6KA2 C-terminal kinase domain	binding, competition with immobilised ligand	1 µM	remaining binding	91%
COc1cc2ncnc(Nc3ccc(Oc4ccccc4)c(C)c3C)c2cc1OC	RPS6KA2	enzyme activity, inhibitor	1 µM	inhibition	2%
